# ChEMBL document CHEMBL5653631, “A Potent and Selective ULK1 Inhibitor Suppresses Autophagy and Sensitizes Cancer Cells to Nutrient Stress” (iScience, 2018)
# Legend:
# [1] = target: Serine/threonine-protein kinase WNK2 (Homo sapiens) (UniProt Q9Y3S1); assay: Inhibition of human recombinant Wnk2 at 40 nM related to control ULK1
# Homo sapiens = species: Homo sapiens; assay: Inhibition of human recombinant ABL at 40 nM related to control ULK1
# In short: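 Radiometric activity assays in a panel of 327 human recombinant kinases, each run in duplicate at one inhibitor concentration. Activity remaining is expressed as percent of vehicle control, and percent inhibition is calculated as 100% minus percent activity remaining.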
# [2] = target: Interleukin-1 receptor-associated kinase 1 (Homo sapiens) (UniProt P51617); assay: Inhibition of human recombinant IRAK1 at 15 nM related to control ULK1
# [3] = target: T1, Tyrosine-protein kinase Mer (Homo sapiens) (UniProt Q12866); assay: Inhibition of human recombinant MER at 15 nM in presence of ATP by radiometric assay relative to control
# T1 sequence (whole entry): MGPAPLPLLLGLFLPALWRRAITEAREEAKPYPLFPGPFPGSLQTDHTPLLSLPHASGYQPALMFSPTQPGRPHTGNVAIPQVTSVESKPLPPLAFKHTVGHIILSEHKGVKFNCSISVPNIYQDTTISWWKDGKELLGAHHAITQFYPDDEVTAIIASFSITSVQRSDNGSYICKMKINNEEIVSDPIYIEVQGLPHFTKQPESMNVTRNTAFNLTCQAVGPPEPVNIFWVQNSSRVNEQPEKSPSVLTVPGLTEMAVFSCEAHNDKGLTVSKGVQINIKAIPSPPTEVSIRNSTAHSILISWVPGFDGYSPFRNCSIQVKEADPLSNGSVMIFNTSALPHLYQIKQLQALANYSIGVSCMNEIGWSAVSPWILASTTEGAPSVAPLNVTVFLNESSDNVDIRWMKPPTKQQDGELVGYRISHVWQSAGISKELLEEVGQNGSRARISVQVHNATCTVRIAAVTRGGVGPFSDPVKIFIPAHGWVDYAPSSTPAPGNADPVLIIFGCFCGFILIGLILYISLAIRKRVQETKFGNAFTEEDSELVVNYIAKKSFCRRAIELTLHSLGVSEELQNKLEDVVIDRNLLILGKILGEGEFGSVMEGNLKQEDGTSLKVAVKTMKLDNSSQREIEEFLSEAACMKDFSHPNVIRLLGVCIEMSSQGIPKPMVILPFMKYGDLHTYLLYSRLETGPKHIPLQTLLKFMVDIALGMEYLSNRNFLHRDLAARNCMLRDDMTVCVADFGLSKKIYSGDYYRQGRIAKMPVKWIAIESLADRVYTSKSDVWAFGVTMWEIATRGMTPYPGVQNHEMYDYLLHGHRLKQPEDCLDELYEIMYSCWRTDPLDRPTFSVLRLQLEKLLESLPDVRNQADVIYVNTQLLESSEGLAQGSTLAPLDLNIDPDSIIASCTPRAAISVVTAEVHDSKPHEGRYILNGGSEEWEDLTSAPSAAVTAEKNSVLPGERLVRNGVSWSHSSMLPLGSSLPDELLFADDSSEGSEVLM
# [4] = target: T2, Discoidin domain-containing receptor 2 (Homo sapiens) (UniProt Q16832); assay: Inhibition of human recombinant DDR2 at 15 nM related to control ULK1
# T2 sequence (whole entry): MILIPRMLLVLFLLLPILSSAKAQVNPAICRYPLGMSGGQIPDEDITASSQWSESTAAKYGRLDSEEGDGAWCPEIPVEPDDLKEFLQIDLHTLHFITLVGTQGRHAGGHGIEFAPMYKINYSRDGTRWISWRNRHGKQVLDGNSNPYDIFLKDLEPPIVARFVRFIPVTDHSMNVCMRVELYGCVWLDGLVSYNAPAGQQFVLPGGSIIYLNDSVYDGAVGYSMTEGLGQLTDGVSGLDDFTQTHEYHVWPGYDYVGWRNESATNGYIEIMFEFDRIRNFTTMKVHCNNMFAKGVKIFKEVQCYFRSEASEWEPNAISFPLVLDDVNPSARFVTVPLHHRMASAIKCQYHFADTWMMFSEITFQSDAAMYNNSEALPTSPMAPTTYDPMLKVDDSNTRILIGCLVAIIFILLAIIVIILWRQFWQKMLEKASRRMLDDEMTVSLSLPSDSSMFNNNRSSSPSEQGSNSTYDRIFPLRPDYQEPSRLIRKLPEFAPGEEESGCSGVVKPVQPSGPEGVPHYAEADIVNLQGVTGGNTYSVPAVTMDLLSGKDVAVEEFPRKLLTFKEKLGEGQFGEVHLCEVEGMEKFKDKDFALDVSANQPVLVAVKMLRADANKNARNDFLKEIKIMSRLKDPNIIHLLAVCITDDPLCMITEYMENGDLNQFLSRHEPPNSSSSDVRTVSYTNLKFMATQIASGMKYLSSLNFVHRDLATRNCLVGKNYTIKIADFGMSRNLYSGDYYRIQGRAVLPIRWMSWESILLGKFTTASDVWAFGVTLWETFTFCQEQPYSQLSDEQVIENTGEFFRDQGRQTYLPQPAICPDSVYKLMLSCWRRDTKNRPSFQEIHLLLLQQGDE
# [5] = target: Protein kinase C delta type (Homo sapiens) (UniProt Q05655); assay: Inhibition of human recombinant PKCd at 500 nM related to control ULK1
# [6] = target: T3, Inhibitor of nuclear factor kappa-B kinase subunit alpha (Homo sapiens) (UniProt O15111); assay: Inhibition of human recombinant IKKa at 500 nM related to control ULK1
# T3 sequence (whole entry): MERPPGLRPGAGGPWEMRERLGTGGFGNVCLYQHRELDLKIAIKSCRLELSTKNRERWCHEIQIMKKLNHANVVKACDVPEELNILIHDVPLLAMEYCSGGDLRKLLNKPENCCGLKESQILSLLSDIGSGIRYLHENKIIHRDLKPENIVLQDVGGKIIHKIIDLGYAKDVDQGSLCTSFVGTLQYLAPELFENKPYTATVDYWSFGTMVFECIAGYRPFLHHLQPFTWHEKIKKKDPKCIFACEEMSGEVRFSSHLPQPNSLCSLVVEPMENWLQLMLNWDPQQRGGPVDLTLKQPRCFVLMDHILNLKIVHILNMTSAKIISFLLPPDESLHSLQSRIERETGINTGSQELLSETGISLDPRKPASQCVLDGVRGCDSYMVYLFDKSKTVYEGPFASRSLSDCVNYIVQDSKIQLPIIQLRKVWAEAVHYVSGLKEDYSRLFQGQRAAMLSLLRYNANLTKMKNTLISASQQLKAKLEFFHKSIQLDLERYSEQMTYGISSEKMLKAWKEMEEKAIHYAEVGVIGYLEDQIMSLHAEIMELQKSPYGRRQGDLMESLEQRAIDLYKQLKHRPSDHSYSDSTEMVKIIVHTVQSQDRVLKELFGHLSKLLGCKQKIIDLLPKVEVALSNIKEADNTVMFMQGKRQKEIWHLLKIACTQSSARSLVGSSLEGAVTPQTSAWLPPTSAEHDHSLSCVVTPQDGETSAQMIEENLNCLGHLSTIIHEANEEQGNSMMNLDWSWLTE
# Chain of Interleukin-1 receptor-associated kinase 1 (Homo sapiens) (P51617 whole entry, looked up): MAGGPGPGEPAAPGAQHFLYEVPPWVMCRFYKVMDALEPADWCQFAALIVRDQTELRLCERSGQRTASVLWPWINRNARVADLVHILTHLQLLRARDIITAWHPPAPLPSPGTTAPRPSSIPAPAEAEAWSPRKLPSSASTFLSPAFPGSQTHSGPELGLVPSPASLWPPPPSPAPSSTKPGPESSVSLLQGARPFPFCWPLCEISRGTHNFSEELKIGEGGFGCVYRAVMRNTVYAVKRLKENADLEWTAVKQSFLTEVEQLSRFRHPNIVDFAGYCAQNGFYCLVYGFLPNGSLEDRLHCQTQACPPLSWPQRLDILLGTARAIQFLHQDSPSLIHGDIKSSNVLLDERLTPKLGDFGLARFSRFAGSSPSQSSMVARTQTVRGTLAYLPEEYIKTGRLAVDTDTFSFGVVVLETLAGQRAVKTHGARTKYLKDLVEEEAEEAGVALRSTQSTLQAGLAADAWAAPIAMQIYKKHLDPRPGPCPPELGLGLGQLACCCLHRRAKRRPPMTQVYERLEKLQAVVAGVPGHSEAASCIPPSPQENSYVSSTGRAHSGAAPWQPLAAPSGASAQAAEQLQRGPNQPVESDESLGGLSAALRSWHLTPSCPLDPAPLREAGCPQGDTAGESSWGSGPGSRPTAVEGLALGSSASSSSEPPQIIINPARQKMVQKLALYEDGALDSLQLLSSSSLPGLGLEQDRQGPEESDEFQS
# Chain of Protein kinase C delta type (Homo sapiens) (Q05655 whole entry, looked up): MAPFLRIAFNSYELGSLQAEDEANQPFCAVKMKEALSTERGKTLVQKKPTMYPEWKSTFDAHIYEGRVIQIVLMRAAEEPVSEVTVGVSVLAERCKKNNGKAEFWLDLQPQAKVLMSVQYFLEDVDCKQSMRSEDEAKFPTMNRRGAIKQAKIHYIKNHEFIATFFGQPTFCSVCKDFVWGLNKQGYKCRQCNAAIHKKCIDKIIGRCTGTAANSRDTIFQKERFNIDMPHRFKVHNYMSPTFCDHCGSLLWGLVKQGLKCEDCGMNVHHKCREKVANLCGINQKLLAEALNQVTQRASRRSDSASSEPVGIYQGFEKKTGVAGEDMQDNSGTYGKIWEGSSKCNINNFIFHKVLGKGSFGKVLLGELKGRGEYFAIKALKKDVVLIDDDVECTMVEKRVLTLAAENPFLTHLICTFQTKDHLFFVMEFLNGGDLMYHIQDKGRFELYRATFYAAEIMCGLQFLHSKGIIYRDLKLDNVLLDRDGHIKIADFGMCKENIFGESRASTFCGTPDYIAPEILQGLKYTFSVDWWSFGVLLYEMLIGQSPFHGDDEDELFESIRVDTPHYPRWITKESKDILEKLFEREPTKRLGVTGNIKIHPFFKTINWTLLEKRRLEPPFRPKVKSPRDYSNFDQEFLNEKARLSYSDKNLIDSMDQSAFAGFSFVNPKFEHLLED
# Chain of Serine/threonine-protein kinase WNK2 (Homo sapiens) (Q9Y3S1 whole entry): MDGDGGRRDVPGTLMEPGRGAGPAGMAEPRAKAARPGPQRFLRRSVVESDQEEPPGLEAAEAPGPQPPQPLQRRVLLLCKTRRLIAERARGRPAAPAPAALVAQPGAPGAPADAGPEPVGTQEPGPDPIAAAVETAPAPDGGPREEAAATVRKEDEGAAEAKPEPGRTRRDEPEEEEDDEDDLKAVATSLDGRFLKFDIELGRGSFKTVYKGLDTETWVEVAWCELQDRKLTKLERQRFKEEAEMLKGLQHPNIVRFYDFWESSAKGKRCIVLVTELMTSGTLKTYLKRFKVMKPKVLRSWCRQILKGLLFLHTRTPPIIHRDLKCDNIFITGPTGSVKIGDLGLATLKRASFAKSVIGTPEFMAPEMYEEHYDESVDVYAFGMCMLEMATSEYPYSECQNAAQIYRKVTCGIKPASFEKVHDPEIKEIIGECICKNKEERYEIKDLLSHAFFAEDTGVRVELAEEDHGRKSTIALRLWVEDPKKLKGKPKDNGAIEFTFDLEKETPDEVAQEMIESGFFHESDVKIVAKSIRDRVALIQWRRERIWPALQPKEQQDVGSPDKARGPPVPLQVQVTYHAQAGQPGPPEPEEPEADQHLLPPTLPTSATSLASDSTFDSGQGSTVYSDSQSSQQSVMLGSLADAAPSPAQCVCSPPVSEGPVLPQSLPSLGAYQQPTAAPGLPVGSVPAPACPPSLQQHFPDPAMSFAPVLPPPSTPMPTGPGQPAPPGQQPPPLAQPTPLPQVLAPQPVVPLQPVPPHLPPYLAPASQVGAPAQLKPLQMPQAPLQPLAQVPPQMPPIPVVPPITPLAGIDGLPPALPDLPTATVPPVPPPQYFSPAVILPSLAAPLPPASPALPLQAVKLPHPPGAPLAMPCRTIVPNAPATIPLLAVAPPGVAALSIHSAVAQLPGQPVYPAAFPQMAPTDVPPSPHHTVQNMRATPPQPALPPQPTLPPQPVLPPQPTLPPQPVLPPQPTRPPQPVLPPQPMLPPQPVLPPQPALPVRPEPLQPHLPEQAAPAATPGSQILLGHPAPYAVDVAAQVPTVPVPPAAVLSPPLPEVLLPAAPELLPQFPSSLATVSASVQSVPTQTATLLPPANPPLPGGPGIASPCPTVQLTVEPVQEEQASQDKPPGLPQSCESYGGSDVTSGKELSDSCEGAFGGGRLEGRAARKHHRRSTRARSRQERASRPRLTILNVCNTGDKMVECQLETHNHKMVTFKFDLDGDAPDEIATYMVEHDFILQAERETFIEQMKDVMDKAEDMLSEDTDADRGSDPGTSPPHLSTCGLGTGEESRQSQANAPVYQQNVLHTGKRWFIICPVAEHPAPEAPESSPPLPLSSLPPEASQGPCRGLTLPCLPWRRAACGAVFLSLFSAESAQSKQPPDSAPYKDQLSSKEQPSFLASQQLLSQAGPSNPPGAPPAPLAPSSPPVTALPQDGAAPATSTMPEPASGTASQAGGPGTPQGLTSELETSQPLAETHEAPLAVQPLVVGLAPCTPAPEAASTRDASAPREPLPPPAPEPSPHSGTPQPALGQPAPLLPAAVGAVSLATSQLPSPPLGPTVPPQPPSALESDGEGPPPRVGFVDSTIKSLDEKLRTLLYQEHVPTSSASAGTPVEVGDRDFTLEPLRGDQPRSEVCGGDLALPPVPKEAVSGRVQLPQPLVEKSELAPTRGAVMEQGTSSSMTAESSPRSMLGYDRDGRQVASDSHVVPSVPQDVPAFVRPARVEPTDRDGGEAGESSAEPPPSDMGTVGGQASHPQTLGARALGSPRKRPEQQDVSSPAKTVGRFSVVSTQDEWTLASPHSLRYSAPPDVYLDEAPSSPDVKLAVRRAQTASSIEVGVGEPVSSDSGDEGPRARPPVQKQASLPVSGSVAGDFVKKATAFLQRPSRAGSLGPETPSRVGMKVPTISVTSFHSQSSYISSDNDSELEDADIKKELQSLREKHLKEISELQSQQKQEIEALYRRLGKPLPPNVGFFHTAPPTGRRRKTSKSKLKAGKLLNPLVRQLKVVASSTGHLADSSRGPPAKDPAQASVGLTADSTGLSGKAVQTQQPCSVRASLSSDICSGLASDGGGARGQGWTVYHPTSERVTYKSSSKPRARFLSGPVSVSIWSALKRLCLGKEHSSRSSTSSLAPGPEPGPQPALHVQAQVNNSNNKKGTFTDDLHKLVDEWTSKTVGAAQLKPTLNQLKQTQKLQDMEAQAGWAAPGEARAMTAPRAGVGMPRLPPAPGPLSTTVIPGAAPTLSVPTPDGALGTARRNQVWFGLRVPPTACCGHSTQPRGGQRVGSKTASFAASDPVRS
compound,measurement,setting,value
O=C(N[C@@H](C1CC1)C(F)(F)F)c1cc(-c2cnn3cc(-c4ccc(F)cc4)cnc23)cs1,fold change (FC),[1],0.04
same,fold change (FC),Homo sapiens,0.16
CC(C)[C@H](NC(=O)c1cc(-c2cnn3cc(-c4ccc(OCCN5CCCCC5)cc4)cnc23)cs1)C(F)(F)F,fold change (FC),[2],0.41
same,inhibition,[3],34%
same,fold change (FC),[4],0
CNC(=O)c1ccccc1Oc1nc(Nc2cc(OC)c(OC)c(OC)c2)ncc1Br,fold change (FC),[5],0.04
same,fold change (FC),[6],0.03
